# A selection: hits, their analogues and other compounds. The true share with any hit is near 1.3%.
# TDP2 absorb: blocks human TDP2 phosphodiesterase activity. O95551. recombinant TDP2, T5PNP hydrolysis, p-nitrophenol absorbance 415 nm. inhibition, % at 12.8 µM. actives 0.34% (n = 370,000);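 active means inhibition above the mean of all tested compounds plus 3 SD, set per campaign, cut at about 25% in these data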;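 further: 0% = DMSO with enzyme and 100% = buffer with substrate but no TDP2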
#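 Evaluation: % inhibition relative to enzyme-containing and enzyme-free wells. Material: recombinant human TDP2. Benchmarks: enzyme-free and DMSO wells. Timing: enzyme reaction with compound for 2 h at 37 °C. Compound dosing: 12.8 µM only. Measured by: p-Nitrophenol epi absorbance. Reagent: T5PNP substrate at 5 mM, a TopII-DNA adduct mimic. Replication: single well per compound.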
# UCH37 DUB inh: inhibitors of human deubiquitinating enzyme UCH37; Q9Y5K5; purified proteasome/UCH37, Ub-AMC cleavage fluorescence; inhibition, % (test concentration not listed); actives 0.33% (n = 330,000);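 active means mean inhibition over replicate wells above about 20%, limit read from the data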;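 further: 0% = compound-free wells with enzyme and 100% = wells lacking proteasome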
# Target sequence (Q9Y5K5 whole entry, looked up): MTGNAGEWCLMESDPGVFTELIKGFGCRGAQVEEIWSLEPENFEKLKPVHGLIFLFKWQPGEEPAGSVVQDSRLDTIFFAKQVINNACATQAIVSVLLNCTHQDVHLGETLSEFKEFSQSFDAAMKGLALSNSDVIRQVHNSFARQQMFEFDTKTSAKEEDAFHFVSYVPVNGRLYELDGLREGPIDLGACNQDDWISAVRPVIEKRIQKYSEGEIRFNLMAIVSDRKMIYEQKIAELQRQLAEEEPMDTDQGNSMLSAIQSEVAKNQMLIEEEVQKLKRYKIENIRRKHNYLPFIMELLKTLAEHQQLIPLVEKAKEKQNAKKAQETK
#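 assay system = human UCH37 enzyme supplied as purified proteasome complex | amount = proteasome at 0.15 nM in the dispensed enzyme solution | schedule = 30 min compound-proteasome preincubation then 25 min substrate reaction, room temperature | measured by = fluorescence, ex 355 nm, em 460 nm | benchmarks = no-proteasome wells (full inhibition) and compound-free wells (no inhibition)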
# Casp6 inh: inhibitors of human caspase-6. purified caspase-6, Z-VEID-R110 cleavage fluorescence. P55212. actives 0.53% (n = 350,000). inhibition, % at 12.5 µM;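 active means mean inhibition across replicates at least about 35%, with every replicate also reaching that limit, limit read from the data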;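 further: 0% = median of neutral control wells and 100% = no fluorescence left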
# LEDGF integ inh: blocks HIV-1 LEDGF/p75-dependent DNA integration | TR-FRET IN-LEDGF/p75 DNA integration, Eu/Cy5 | inhibition, % at 3.7 µM | actives 0.64% (n = 370,000);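 active means inhibition above the screen-wide mean plus 3 SD, cut at about 13% in these data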;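 further: signal is the Cy5 over europium emission ratio at 671 and 618 nm; 0% = plate median of compound wells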
# NSD2 inh: NSD2 (human) methyltransferase inhibition; actives 0.54% (n = 310,000); inhibition, % at 12.5 µM; O96028; NSD2 peptide methylation, AlphaScreen, 120 min; in the data active means inhibition above about 50%
# IN multimer up: HIV-1 integrase multimerization activation, counter-screen; shares compounds with LEDGF integ inh; TR-FRET HIV-1 integrase multimerization, biochemical; activation, % at 7.7 µM; actives 17% (n = 2,000); AID 1053131; in the data active means activation above about 8.9%
# TR-FRET interf: counter-screen for LEDGF/p75 integration inhibitors: TR-FRET optical interference; shares compounds with LEDGF integ inh; TR-FRET optical interference counterscreen, HIV-1 IN multimerization; inhibition, % at 7.7 µM; 2,000 tested, under 10 active; AID 1053135;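 active means inhibition above the mean over all tested compounds plus 3 SD, which no compound reached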;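 further: 0% = integrase with antibodies and DMSO and 100% = antibodies without integrase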
# LEDGF integ conf: LEDGF/p75-dependent HIV-1 integration inhibition, confirmation; shares compounds with LEDGF integ inh; TR-FRET LEDGF/p75-dependent HIV-1 integration, biochemical; inhibition, % at 3.7 µM; actives 36% (n = 2,000); AID 1053136; in the data active means inhibition above about 14%
# * hit, by the source's call; . = not tested or not shown.
SMILES,TDP2 absorb,UCH37 DUB inh,Casp6 inh,LEDGF integ inh,NSD2 inh,IN multimer up,TR-FRET interf,LEDGF integ conf
CCOC(=O)c1cc(CC)sc1N=Cc1c(O)ccc2ccccc12,.,7,.,.,.,.,.,.
Cc1ccc([N+](=O)[O-])cc1S(=O)(=O)Nc1ccc(C(=O)N(C)C)cc1,3,5,-2,1,1,.,.,.
C/C=C(\C)CN1CCCC(CO)(Cc2ccccc2)C1 (configuration not stated),-11,-1,2,14*,-2,1,-3,1
CCC(=O)c1ccc(OCC(O)Cn2cnc3ccccc32)cc1 (configuration not stated),2,-1,.,36*,0,11*,-57,-3
CC(=O)Nc1ccc(S(=O)(=O)NCCC(=O)OC(C)C(=O)NC2(C#N)CCCCC2)cc1 (configuration not stated),-5,0,1,67*,-1,-1,3,-8
NC(=NOCc1cccc([N+](=O)[O-])c1)c1nonc1N,.,2,.,.,.,.,.,.
CN(C)CCCn1c(NC(=O)C2CCCCC2)nc2ccccc21,-8,4,.,3,-2,.,.,.
Nc1nonc1-n1nnc(C(=O)NN=Cc2ccoc2)c1CSc1ccccc1,.,2,.,.,.,.,.,.
CCCCCC1CC(=NO)C=C(C)C1C(=O)OC (configuration not stated),.,3,.,.,.,.,.,.
Clc1cccc(-c2ccc(C=Nc3ccc(N4CCOCC4)cc3)o2)c1,13,1,.,24*,0,8,-40,9
O=c1cc(Br)c(O)c(Br)cc1Br,12,8,91*,46*,9,5,-24,21*
O=c1c(-c2c(O)cc(O)c3c(=O)cc(-c4ccc(O)cc4)oc23)c(-c2ccc(O)cc2)oc2cc(O)cc(O)c12,0,10,83*,25*,.,40*,-204,50*
CCOC(=O)C1(CCOc2ccccc2)CCN(Cc2ccc(CO)o2)CC1,0,4,1,18*,4,0,-2,1
C=CCSC1=N/C(=C\C=C\c2ccco2)C(=O)S1,7,.,.,62*,20,9,-43,75*
Cc1nonc1C(=O)NN=Cc1cc2c(cc1Br)OCO2,.,-1,.,.,.,.,.,.
CCn1c(NC(=O)/C=C/c2ccc(F)cc2)nc2ccccc21,9,2,-1,16*,4,0,-2,11
CC(=NNC(=O)c1cc([N+](=O)[O-])cc([N+](=O)[O-])c1)c1ccco1,.,1,.,.,.,.,.,.
CC(=O)NC1=NC(=O)/C(=C/c2cc(C)n(-c3ccc(NC(C)=O)cc3)c2C)S1,-8,4,3,-6,-1,.,.,.
CC(=NNC(=O)c1nnn(-c2nonc2N)c1CN(C)c1ccccc1)c1cccs1,.,1,.,.,.,.,.,.
NC(=O)c1cc(N)ccc1N1CCCCC1,-7,4,11,-8,-1,.,.,.
Cc1ccc2nsnc2c1NC(=O)c1sc2ccccc2c1Cl,-1,-77,.,25*,-3,4,-13,1
c1coc(-c2nnc3sc(Cc4cccs4)nn23)c1,-15,2,.,38*,7,6,-28,18*
COc1ccccc1-c1nnc2sc(COc3ccccc3)nn12,9,1,.,28*,0,1,-3,7
COc1ccc(C(=O)NCC(=O)NN=C(C)/C=C/c2ccccc2)cc1OC,.,6,.,.,.,.,.,.

# From PubChem BioAssay
